ChEMBL document CHEMBL3351484, “Positive allosteric modulators of 2-amino-3-(3-hydroxy-5-methylisoxazol-4-yl)propionic acid receptors belonging to 4-cyclopropyl-3,4-dihydro-2h-1,2,4-pyridothiadiazine dioxides and diversely chloro-substituted 4-cyclopropyl-3,4-dihydro-2H-1,2,4-benzothiadiazine 1,1-dioxides” (J Med Chem, 2014)
The source made the active and inactive calls. No cut-off for these calls is given here.

Legend:
[1] = tested on: Primary neuron; assay: Positive allosteric modulation of AMPA receptor in rat embryonic cortex primary neuronal culture assessed as maximal increase in AMPA-induced membrane depolarization normalized to AMPA-evoked response by microplate reader; type: cell membranes
Summary of the method: (§1)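 Primary cultures of rat embryonic cortical neurons; depolarization evoked by 300 μM AMPA read with fluorescent membrane potential dyes on an imaging plate reader. EC2× is the modulator level doubling the AMPA response (geometric mean, 95% CI).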

[2] = species on record: Rattus norvegicus; assay: Positive allosteric modulation of AMPA receptor in rat hippocampal slice assessed as increase in AMPA-mediated presynaptic noradrenaline release; type: tissue-based; design: concentration or dose not given beside the values; details: Hippocampus
Summary of the method: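 Rat hippocampal slices, [3H]noradrenaline release evoked by (S)-AMPA 10 μM, modulator at 300 μM; release given as percent of (S)-AMPA alone taken as 100%.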

[3] = tested on: Primary neuron; assay: Potentiation of AMPA receptor in rat embryonic cortex primary neuronal culture assessed as concentration required to 2-fold increase in AMPA-induced membrane depolarization by microplate reader; type: cell membranes; summary of the method: as §1
[4] = species on record: Rattus norvegicus; assay: Positive allosteric modulation of AMPA receptor in rat hippocampal slice assessed as amplitude of AMPA-mediated […] postsynaptic field potential in CA1 area at 10 uM; type: tissue-based; details: Hippocampus
Summary of the method: (§2)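 Rat hippocampal slices perfused with medium containing 1.2 mM Mg2+; field EPSPs recorded in CA1 after electrical stimulation of Schaffer collaterals. Area, amplitude and half-width normalized to the 10 min baseline as 100%, reported as percent increase, mean ± SEM (n = 3–4).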

[5] = Positive allosteric modulation of AMPA receptor in rat embryonic cortex primary neuronal culture assessed as increase in AMPA-induced membrane depolarization by microplate reader; type: cell membranes; details: primary neuron; summary of the method: as §1
[6] = species on record: Rattus norvegicus; assay: Positive allosteric modulation of AMPA receptor in rat hippocampal slice assessed as amplitude of AMPA-mediated […] postsynaptic field potential in CA1 area at 3 uM; type: tissue-based; details: Hippocampus; summary of the method: as §2
[7] = tested on: Hippocampus; assay: Potentiation of tetanus-induced synaptic response in Wistar rat hippocampal dentate gyrus at 3 mg/kg, ip measured during 42 mins; type: functional, organism-based; design: dose 3 mg/kg
[8] = tested on: Hippocampus; assay: Potentiation of high-frequency stimulation-induced synaptic response in Wistar rat hippocampal dentate gyrus assessed as increase in long-term potentiation at 10 mg/kg, ip after 1 hr; type: functional, organism-based; design: dose 10 mg/kg
Summary of the method: (§3)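 Anesthetized Wistar rats dosed ip; perforant-path stimulation with dentate gyrus responses. 1 h after dosing, LTP induced by tetanic high-frequency stimulation and responses followed 3 h; eight responses averaged (every 2 min), normalized to 60 min baseline. n = 8 per group; Dunnett test after two-way ANOVA versus vehicle.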

[9] = tested on: Mus musculus; assay: Increase in object recognition task in CD1 mouse at 1 mg/kg, po after 24 hrs; type: functional, organism-based; design: dose 1 mg/kg
Summary of the method: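 Three-session test (habituation, familiarization, recognition) given at 24 h intervals in CD1 mice, compound given orally 1 h before each session. Durations of exploring new versus familiar objects recorded; mean + SEM, paired Student's t test versus familiar object.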

[10] = tested on: Hippocampus; assay: Potentiation of tetanus-induced synaptic response in Wistar rat hippocampal dentate gyrus at 3 mg/kg, ip measured first 18 mins; type: functional, organism-based; design: dose 3 mg/kg
Summary of the method: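 Anesthetized Wistar rats, dosed ip at 3 or 10 mg/kg, n = 8 per group. Dentate gyrus responses evoked by perforant-path stimulation every 2 min, averaged over eight stimulations and normalized to the 60 min baseline. High-frequency tetanus given 1 h after dosing, with recording for 3 h. Potentiation duration judged per group against the 6 min pre-tetanus period.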

[11] = species on record: Rattus norvegicus; assay: Positive allosteric modulation of AMPA receptor in rat hippocampal slice assessed as half-width of AMPA-mediated […] postsynaptic field potential in CA1 area at 10 uM; type: tissue-based; details: Hippocampus; summary of the method: as §2
[12] = species on record: Rattus norvegicus; assay: Positive allosteric modulation of AMPA receptor in rat hippocampal slice assessed as half-width of AMPA-mediated […] postsynaptic field potential in CA1 area at 3 uM; type: tissue-based; details: Hippocampus; summary of the method: as §2
[13] = tested on: Hippocampus; assay: Potentiation of high-frequency stimulation-induced synaptic response in Wistar rat hippocampal dentate gyrus assessed as excitatory postsynaptic field potential at 3 mg/kg, ip after 3 hrs; type: functional, organism-based; design: dose 3 mg/kg; summary of the method: as §3
[14] = tested on: Hippocampus; assay: Potentiation of high-frequency stimulation-induced synaptic response in Wistar rat hippocampal dentate gyrus assessed as excitatory postsynaptic field potential at 10 mg/kg, ip after 3 hrs; type: functional, organism-based; design: dose 10 mg/kg; summary of the method: as §3
[15] = Drug uptake in mouse plasma at 3 mg/kg, po qd after 20 mins by LC-MS/MS analysis; type: ADME, organism-based; design: dose 3 mg/kg, route oral
Summary of the method: (§4)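 NMRI mice dosed orally, killed by decapitation 20 min later; brain and blood rapidly removed and frozen, compound quantified by LC−MS/MS. Brain in ng/g, plasma in ng/mL; n = 3.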

[16] = species on record: Rattus norvegicus; assay: Positive allosteric modulation of AMPA receptor in rat hippocampal slice assessed as area of AMPA-mediated […] postsynaptic field potential in CA1 area at 3 uM; type: tissue-based; details: Hippocampus; summary of the method: as §2
[17] = Drug uptake in mouse brain at 3 mg/kg, po qd after 20 mins by LC-MS/MS analysis; type: ADME, organism-based; design: dose 3 mg/kg, route oral; details: read-out: Drug uptake; summary of the method: as §4
[18] = Ratio of drug level in mouse brain to plasma at 3 mg/kg, po qd after 20 mins by LC-MS/MS analysis; type: ADME, organism-based; design: dose 3 mg/kg, route oral
Summary of the method: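 Oral dosing in NMRI mice, 20 min before decapitation; brain and plasma levels measured by LC−MS/MS (n = 3), ratio taken as [brain]/[plasma] in mL/g.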

[19] = species on record: Rattus norvegicus; assay: Positive allosteric modulation of AMPA receptor in rat hippocampal slice assessed as area of AMPA-mediated […] postsynaptic field potential in CA1 area at 10 uM; type: tissue-based; details: Hippocampus; summary of the method: as §2
[20] = biological target: Glutamate receptor 2 (Homo sapiens, UniProt P42262); assay: Binding affinity to GluA2-LBD-L483Y-N754S complex (unknown origin) by isothermal titration calorimetry
Summary of the method: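 Direct ITC titration at 25 °C. 20 × 2 μL injections at 3 min, the first 0.4 μL. First point discarded and dilution heat subtracted before a single-site fit. Mean of three titrations.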

Sequence of Glutamate receptor 2 (P42262 whole entry, the tested form may be a part): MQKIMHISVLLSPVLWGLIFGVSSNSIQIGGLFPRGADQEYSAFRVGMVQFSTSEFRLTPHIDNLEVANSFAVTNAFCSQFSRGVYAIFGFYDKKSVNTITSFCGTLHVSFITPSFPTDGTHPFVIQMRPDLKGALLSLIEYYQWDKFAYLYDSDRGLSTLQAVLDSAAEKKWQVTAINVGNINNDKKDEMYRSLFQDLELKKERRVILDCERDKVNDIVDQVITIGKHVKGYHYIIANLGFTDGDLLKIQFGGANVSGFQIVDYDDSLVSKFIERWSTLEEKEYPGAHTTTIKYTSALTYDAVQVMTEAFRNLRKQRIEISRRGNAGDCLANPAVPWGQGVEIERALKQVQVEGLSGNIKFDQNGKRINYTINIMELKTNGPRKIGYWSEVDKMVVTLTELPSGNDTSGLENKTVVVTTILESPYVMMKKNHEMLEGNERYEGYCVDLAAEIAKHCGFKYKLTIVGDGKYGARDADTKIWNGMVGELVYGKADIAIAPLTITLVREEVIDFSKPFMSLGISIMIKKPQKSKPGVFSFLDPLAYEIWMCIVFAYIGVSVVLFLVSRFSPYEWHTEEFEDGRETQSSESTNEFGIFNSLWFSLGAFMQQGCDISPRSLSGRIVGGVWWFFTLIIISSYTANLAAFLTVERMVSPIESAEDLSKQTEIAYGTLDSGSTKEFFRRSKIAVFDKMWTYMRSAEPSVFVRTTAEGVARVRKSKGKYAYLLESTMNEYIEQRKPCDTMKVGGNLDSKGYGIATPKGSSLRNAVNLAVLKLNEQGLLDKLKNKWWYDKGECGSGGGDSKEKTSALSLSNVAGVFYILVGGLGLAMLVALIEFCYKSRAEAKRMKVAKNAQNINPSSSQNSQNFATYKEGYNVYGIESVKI

| SMILES | Emax [1] | Activity [2] [%] | Activity [3] [µM] | EC50 [5] [µM] | also measured |
| --- | --- | --- | --- | --- | --- |
| O=S1(=O)NCN(C2CC2)c2cc(Cl)ccc21 | > 5 | 327 | 5.2 |  |  |
| O=S1(=O)NCN(C2CC2)c2cccc(Cl)c21 | > 9 | 352 | 2 |  |  |
| O=S1(=O)NCN(C2CC2)c2ccncc21 | > 11 | 330 | 4.4 |  |  |
| O=S1(=O)NCN(C2CC2)c2ncc(Cl)cc21 | > 7 | 276 | 2.4 |  |  |
| O=S1(=O)NCN(C2CC2)c2c(Cl)cccc21 | > 3 | 196 | 27.1 |  |  |
| O=S1(=O)NCN(C2CC2)c2ccc(Cl)cc21 | 11 | 411 | 0.68 | 2.9 | Activity [4]: 58%; Activity [6]: 5.3%; Activity [7]: Active; Activity [8]: Active; Activity [9]: Active; Activity [10]: Active; Activity [11]: 113%; Activity [12]: 9%; Activity [13]: Active; Activity [14]: Active; concentration at 20 min [15]: 64.7 ng/mL; Activity [16]: 10%; concentration at 20 min [17]: 72.7 ng/g; Kp at 20 min [18]: 1.12; Activity [19]: 145% |
| CCN1CNS(=O)(=O)c2cnccc21 |  |  |  |  | Kd [20]: 1200 µM |
| O=S1(=O)NCN(C2CC2)c2ncccc21 | > 4 | 221 | 13.9 |  |  |
| O=S1(=O)NCN(C2CC2)c2ccc(F)cc21 | 15 |  | 0.27 | 0.9 | Kd [20]: 0.35 µM |
| O=S1(=O)NCN(C2CC2)c2cccnc21 | 10 | 323 | 0.35 | 1.5 |  |
